Reference: ChEMBL document CHEMBL1909503, “Protective effects of luteolin against apoptotic liver damage induced by D-galactosamine/lipopolysaccharide in mice” (2011)
Activity calls are given as the source filed them. The rule behind the calls is not given here.

Key:
Mus musculus [1] = experiment: Hepatoprotective activity in GalN/LPS -stimulated ICR mouse assessed as suppression of cytochrome c level at 200 mg/kg, ip administered 1 hr prior to GalN/LPS challenge measured after 8 hrs of GalN/LPS injection by Western blotting; format: functional, organism-based; set-up: dose 200 mg/kg
In short: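 Male ICR mice; compound in 10% Tween 80–saline ip 1 h before ip GalN 700 mg/kg/LPS 10 μg/kg; liver taken 8 h later. Cytosolic fraction prepared by NE-PER extraction. 50 μg cytosolic protein run on 12% SDS-PAGE, blotted to nitrocellulose, blocked with 5% nonfat milk/PBS, probed 1 h at room temperature with monoclonal anti-cytochrome c, β-actin as reference, HRP secondary. 8–10 mice per group.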

Mus musculus [2] = experiment: Hepatoprotective activity in GalN/LPS -stimulated ICR mouse assessed as reduction in phosphorylated JNK p-46 expression level at 200 mg/kg, ip administered 1 hr prior to GalN/LPS challenge measured after 3 hrs of GalN/LPS injection by Western blotting; format: functional, organism-based; set-up: dose 200 mg/kg
In short: (§1)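 Male ICR mice (25–30 g), fasted overnight, water ad libitum. Compound suspended in 10% Tween 80–saline, given ip 1 h before ip GalN (700 mg/kg) plus E. coli 026:B6 LPS (10 μg/kg) in PBS. Liver homogenized in lysis buffer; 10 μg protein per lane on 10% SDS-PAGE, semidry transfer to nitrocellulose, blocked in 5% skim milk/TBS. Overnight 4 °C primary antibody; β-actin reference. 8–10 mice per group.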

Mus musculus [3] = experiment: Hepatoprotective activity in GalN/LPS -stimulated ICR mouse assessed as decrease in caspase-3 activity at 200 mg/kg, ip administered 1 hr prior to GalN/LPS challenge measured after 8 hrs of GalN/LPS injection relative to control; format: functional; set-up: scale not given: the % may be the effect or the level left; conditions: route intraperitoneal
In short: (§2)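 Liver taken 8 h after GalN (700 mg/kg)/LPS (10 μg/kg) ip, homogenized in 25 mM Tris, 5 mM MgCl2, 1 mM EGTA with protease inhibitors; 40000g supernatant, 10 mM DTT added. 30 μg protein preincubated 15 min at room temperature in HEPES/EDTA/NaCl/Triton/DTT buffer, then 200 μM peptide substrate (DEVD for caspase-3, IETD for caspase-8) at 37 °C; fluorescence (400/490 nm) read at 120 min; expressed as % of control.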

Mus musculus [4] = experiment: Hepatoprotective activity in GalN/LPS -stimulated ICR mouse assessed as decrease in ratio of phosphorylated BimL protein expression level at 200 mg/kg, ip administered 1 hr prior to GalN/LPS challenge measured after 3 hrs of GalN/LPS injection by Western blotting; format: functional, organism-based; set-up: dose 200 mg/kg; in short: as §1
Mus musculus [5] = experiment: Hepatoprotective activity in GalN/LPS -stimulated ICR mouse assessed as decrease in Bax expression level at 200 mg/kg, ip administered 1 hr prior to GalN/LPS challenge measured after 3 hrs of GalN/LPS injection by Western blotting; format: functional, organism-based; set-up: dose 200 mg/kg; in short: as §1
Mus musculus [6] = experiment: Hepatoprotective activity in GalN/LPS -stimulated ICR mouse assessed as decrease in serum TNFalpha level at 200 mg/kg, ip administered 1 hr prior to GalN/LPS challenge measured after 1 hr of GalN/LPS injection by ELISA; format: functional; conditions: route intraperitoneal
In short: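 Male ICR mice dosed ip (10% Tween 80–saline) 1 h before ip GalN 700 mg/kg plus LPS 10 μg/kg. Serum TNF-α quantified 1 h after challenge by mouse ELISA kit following kit instructions. 8–10 mice per group.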

Mus musculus [7] = experiment: Hepatoprotective activity in GalN/LPS -stimulated ICR mouse assessed as reduction in number of apoptotic hepatocytes at 200 mg/kg, ip administered 1 hr prior to GalN/LPS by TUNEL assay; format: functional, organism-based; set-up: dose 200 mg/kg; conditions: Hepatocyte
In short: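 Liver sections from male ICR mice pretreated ip 1 h before GalN (700 mg/kg)/LPS (10 μg/kg). Apoptotic hepatocytes detected with an in situ TUNEL kit; TUNEL-positive cells counted microscopically across 200 histological fields.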

Mus musculus [8] = experiment: Hepatoprotective activity in GalN/LPS -stimulated ICR mouse assessed as reduction in phosphorylated JNK p-54 expression level at 200 mg/kg, ip administered 1 hr prior to GalN/LPS challenge measured after 3 hrs of GalN/LPS injection by Western blotting; format: functional, organism-based; set-up: dose 200 mg/kg; in short: as §1
Mus musculus [9] = experiment: Hepatoprotective activity in GalN/LPS -stimulated ICR mouse assessed as decrease in serum alanine amino transferase level at 200 mg/kg, ip administered 1 hr prior to GalN/LPS challenge measured after 8 hrs of GalN/LPS injection; format: functional; conditions: route intraperitoneal
In short: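 Fasted male ICR mice given compound ip in 10% Tween 80–saline 1 h before ip GalN (700 mg/kg)/LPS (10 μg/kg) in PBS. Blood sampled 8 h after challenge; serum ALT measured with an automatic analyzer, reported in U/L. 8–10 mice per group.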

Mus musculus [10] = experiment: Hepatoprotective activity in GalN/LPS -stimulated ICR mouse assessed as decrease in Bid expression level at 200 mg/kg, ip administered 1 hr prior to GalN/LPS challenge measured after 3 hrs of GalN/LPS injection by Western blotting; format: functional, organism-based; set-up: dose 200 mg/kg; in short: as §1
Mus musculus [11] = experiment: Hepatoprotective activity in GalN/LPS -stimulated ICR mouse assessed as decrease in caspase-8 activity at 200 mg/kg, ip administered 1 hr prior to GalN/LPS challenge measured after 8 hrs of GalN/LPS injection relative to control; format: functional; set-up: scale not given: the % may be the effect or the level left; conditions: route intraperitoneal; in short: as §2
Mus musculus [12] = experiment: Hepatoprotective activity in GalN/LPS-stimulated ICR mouse assessed as decrease in ratio of phosphorylated Bim EL protein expression level at 200 mg/kg, ip administered 1 hr prior to GalN/LPS challenge measured after 3 hrs of GalN/LPS injection by Western blotting; format: functional, organism-based; set-up: dose 200 mg/kg; in short: as §1
Mus musculus [13] = experiment: Hepatoprotective activity in ip dosed ICR mouse assessed as reduction in GalN/LPS-induced mortality at 200 mg/kg, ip administered 1 hr prior to GalN/LPS challenge measured after 24 hrs of GalN/LPS injection; format: functional, organism-based; set-up: dose 200 mg/kg
In short: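 15 male ICR mice per group received compound (25–200 mg/kg) in 10% Tween 80–saline ip 1 h before ip GalN 700 mg/kg plus E. coli 026:B6 LPS 10 μg/kg in PBS; survival monitored over 24 h after challenge.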

Mus musculus [14] = experiment: Hepatoprotective activity in GalN/LPS -stimulated ICR mouse assessed as suppression of TRADD expression level at 200 mg/kg, ip administered 1 hr prior to GalN/LPS challenge measured after 3 hrs of GalN/LPS injection by Western blotting; format: functional, organism-based; set-up: dose 200 mg/kg; in short: as §1
Mus musculus [15] = experiment: Hepatoprotective activity in ICR mouse assessed as reduction in GalN/LPS-induced mortality at 200 mg/kg, ip administered 1 hr prior to GalN/LPS challenge measured after 24 hrs of GalN/LPS injection; format: functional, organism-based; set-up: dose 200 mg/kg; scale not given: the % may be the effect or the level left
In short: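 Male ICR mice (25–30 g), fasted overnight with water ad libitum. Pretreatment ip, suspended in 10% Tween 80–saline, 1 h before ip GalN (700 mg/kg) plus E. coli 026:B6 LPS (10 μg/kg) in PBS. Survival monitored for 24 h after GalN/LPS; 15 mice per group.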

Row | Compound | inhibition (Mus musculus [1]) | inhibition (Mus musculus [2]) | Activity (Mus musculus [3]) | inhibition (Mus musculus [4]) | inhibition (Mus musculus [5]) | Activity (Mus musculus [6]) | Activity (Mus musculus [7]) | inhibition (Mus musculus [8]) | Activity (Mus musculus [9]) | inhibition (Mus musculus [10]) | Activity (Mus musculus [11]) | inhibition (Mus musculus [12]) | Activity (Mus musculus [13]) | inhibition (Mus musculus [14]) | Activity (Mus musculus [15])
1 | O=c1cc(-c2ccc(O)c(O)c2)oc2cc(O)cc(O)c12 [LUTEOLIN] | Active | Active | 251.7% | Active | Active | 574.2 pg/mL | Active | Active | 1059 U/L | Active | 176.8% | Active | Dose-dependent effect | Active | –
2 | SILYMARIN | – | – | – | – | – | – | – | – | – | – | – | – | – | – | 13.3%
